From ChEMBL document CHEMBL4330062 (Eur J Med Chem, 2019)
Where a SMILES comes first, the peptide text is derived from it. Bridges are numbered along the chain shown (N, C = ends). The star is where a group is joined. NH(β-GlcNAc) = CC(=O)N[C@@H]1[C@@H](O)[C@H](O)[C@@H](CO)O[C@H]1N*; Valol = CC(C)[C@@H](CO)N*

Legend:
[1] = biological target: T1, Somatostatin receptor type 4 (Homo sapiens, UniProt P31391); assay: Displacement of [125I]somatostatin-14 (Tyr11) from human SSTR4 expressed in African green monkey COS1 cell membranes after 2 hrs by scintillation counting method
T1 sequence (P31391 whole entry): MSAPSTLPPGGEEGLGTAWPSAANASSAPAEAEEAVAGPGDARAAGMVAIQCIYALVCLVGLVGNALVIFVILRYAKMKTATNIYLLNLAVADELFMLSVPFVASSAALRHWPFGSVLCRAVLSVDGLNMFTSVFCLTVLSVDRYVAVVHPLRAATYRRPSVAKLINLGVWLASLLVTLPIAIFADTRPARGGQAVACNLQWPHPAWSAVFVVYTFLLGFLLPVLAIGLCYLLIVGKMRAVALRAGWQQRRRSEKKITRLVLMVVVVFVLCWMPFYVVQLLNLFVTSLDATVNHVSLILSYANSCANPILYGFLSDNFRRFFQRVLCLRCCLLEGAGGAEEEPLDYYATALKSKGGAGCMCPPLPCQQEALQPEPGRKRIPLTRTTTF
Summary of the method: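 Membranes from transiently transfected COS-1 cells (10 μg protein) incubated 2 h at room temperature in 10 mM Hepes pH 7.5 with 5 mM MgCl2, bacitracin, 0.5% BSA and ¹²⁵I-[Tyr¹¹]-somatostatin-14 (30,000 cpm), with unlabeled somatostatin-14 and test ligands at various concentrations. Bound radioactivity read by scintillation counting.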

[2] = biological target: T2, Somatostatin receptor type 5 (Homo sapiens, UniProt P35346); assay: Displacement of [125I]somatostatin-14 (Tyr11) from human SSTR5 expressed in African green monkey COS1 cell membranes after 2 hrs by scintillation counting method
T2 sequence (P35346 whole entry): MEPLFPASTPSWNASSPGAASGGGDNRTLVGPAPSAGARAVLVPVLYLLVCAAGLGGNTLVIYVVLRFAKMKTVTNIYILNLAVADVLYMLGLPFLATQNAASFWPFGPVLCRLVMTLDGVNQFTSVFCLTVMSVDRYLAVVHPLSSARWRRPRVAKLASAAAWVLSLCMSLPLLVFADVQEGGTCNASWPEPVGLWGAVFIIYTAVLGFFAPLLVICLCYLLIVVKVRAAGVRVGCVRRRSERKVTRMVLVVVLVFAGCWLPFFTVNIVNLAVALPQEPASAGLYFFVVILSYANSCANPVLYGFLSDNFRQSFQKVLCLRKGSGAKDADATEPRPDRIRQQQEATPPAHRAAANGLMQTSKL
Summary of the method: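 SSTR-5 gene cloned into pCMV6c and transfected into COS1 cells. Membrane preparation (20 μg protein) incubated 2 h at room temperature in Na⁺-free buffer: 10 mM HEPES, 1% BSA, 5 mM MgCl2, 1 mg/ml bacitracin, pH 7.45. Contained ~10 pM [¹²⁵I-Tyr¹¹]-somatostatin-14, either alone or with somatostatin-14 and test ligands at various concentrations.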

Homo sapiens [3] = organism: Homo sapiens; assay: Selectivity ratio of Ki for human SSTR5 to Ki for human SSTR4
Homo sapiens [4] = organism: Homo sapiens; assay: Selectivity ratio of Ki for human SSTR4 to Ki for human SSTR5
[5] = biological target: T1, Somatostatin receptor type 4; assay: Inhibition of human SSTR4 by radioligand binding assay
[6] = biological target: T2, Somatostatin receptor type 5; assay: Inhibition of human SSTR5 by radioligand binding assay

For `NCCCCO[C@H]1[C@H](O)[C@H](OCc2ccccc2)COCCCc2cccc(O)c2C(=O)OC[C@@H]1NC(=O)Cc1c[nH]c2ccccc12`, the IC50 [1] was 1.2 µM, the Ki [1] was 1.9 µM and the IC50 [2] was 3 µM. The Ki [2] was 3.2 µM.
Molecule `NC/C=C/CO[C@H]1[C@H](O)[C@H](OCc2ccccc2)COC/C=C/c2cccc(O)c2C(=O)OC[C@@H]1NC(=O)Cc1c[nH]c2ccccc12` has an IC50 [1] of 0.59 µM, a Ki [1] of 0.58 µM and an IC50 [2] of 1.6 µM. It also gave a Ki [2] of 1.1 µM.
For `NCCCCN1CCCCCCOCc2cn(nn2)C[C@H]2O[C@H](CC1)[C@H](OCc1cccc3ccccc13)[C@@H](O)[C@H]2O`, the IC50 [1] was > 100 µM, the Ki [1] was > 100 µM and the IC50 [2] was > 100 µM. The Ki [2] was > 100 µM.
For `NCCCCC[C@@H]1[C@@H](O)[C@H](O)[C@@H](O)CN1Cc1cccc2ccccc12`, the Ki [1] was > 100 µM and the Ki [2] was 23 µM.
`NCCCCCOC[C@@H]1[C@@H](OCc2ccccc2)[C@H](OCc2ccccc2)[C@@H](OCc2ccccc2)CN1CCc1c[nH]c2ccccc12` was tested, and the Ratio Ki (Homo sapiens [3]) was 1.13.
`NCCCCC[C@@H]1[C@@H](OCc2ccccc2)[C@H](OCc2ccccc2)[C@@H](OCc2ccccc2)CN1Cc1cccc2ccccc12` was tested, and the Ki [1] was 1.9 µM, the Ki [2] was 1.3 µM and the Ratio Ki (Homo sapiens [4]) was 1.46.
For `C[C@@H](O)[C@@H]1NC(=O)[C@H](CCCCN)NC(=O)[C@@H](Cc2c[nH]c3ccccc23)NC(=O)[C@H](Cc2ccccc2)NC(=O)[C@@H](NC(=O)[C@@H](Cc2ccccc2)NC(=O)CN2CCN(CC(=O)O)CCN(CC(=O)O)CCN(CC(=O)O)CC2)CSSC[C@@H](C(=O)N[C@H](CO)[C@@H](C)O)NC1=O`, the IC50 [5] was 0.103 µM and the IC50 [6] was > 1 µM.
With `NCCCCN1CCCCCOCc2cn(nn2)C[C@H]2O[C@H](CC1)[C@H](OCc1cccc3ccccc13)[C@@H](O)[C@H]2O` the IC50 [1] was > 100 µM, the Ki [1] was > 100 µM and the IC50 [2] was > 100 µM. The Ki [2] was > 100 µM.
`CC(=O)O[C@H]1[C@H](OC(C)=O)[C@@H](CCCCCN)N(Cc2cccc3ccccc23)C[C@@H]1OC(C)=O` showed a Ki [1] of 5.4 µM, a Ki [2] of 5.1 µM and a Ratio Ki (Homo sapiens [4]) of 1.05.
`Cc1ccc(S[C@H]2O[C@H](CO)[C@@H](O)[C@H](OCCCCN)[C@@H]2NC(=O)Cc2c[nH]c3ccccc23)cc1` gave an IC50 [1] of 6.9 µM, a Ki [1] of 6.8 µM and an IC50 [2] of 18 µM. It also gave a Ki [2] of 12 µM and a Ratio Ki (Homo sapiens [3]) of 1.8.
`CC(=O)N[C@@H](Cc1ccccc1)C(=O)N[C@@H](C)C(=O)N[C@@H](Cc1ccccc1)C(=O)N[C@@H](Cc1c[nH]c2ccccc12)C(=O)N[C@@H](CCCCN)C(=O)N[C@@H](CC(=O)O)C(=O)N[C@@H](C)C(=O)N[C@H](CO)C(C)C` (Ac-FAFWKDA-Valol) was tested, and the IC50 [1] was > 100 µM, the Ki [1] was > 100 µM and the Ki [2] was > 100 µM.
Molecule `Cc1ccc(S[C@H]2O[C@H](CO)[C@@H](O)[C@H](OC/C=C/CN)[C@@H]2NC(=O)Cc2c[nH]c3ccccc23)cc1` has an IC50 [1] of 2.2 µM, a Ki [1] of 2.1 µM and an IC50 [2] of 5.9 µM. For the same molecule, the Ki [2] was 3.9 µM and the Ratio Ki (Homo sapiens [3]) was 1.8.
With `NCCCCCOC[C@@H]1[C@@H](O)[C@H](O)[C@@H](O)CN1CCc1c[nH]c2ccccc12` the Ki [2] was > 100 µM.
With `CC(=O)N[C@@H](Cc1ccccc1)C(=O)N[C@H]1CSSC[C@@H](C(=O)N[C@H](CO)C(C)C)NC(=O)[C@H](CC(=O)O)NC(=O)[C@H](CCCCN)NC(=O)[C@H](Cc2c[nH]c3ccccc23)NC(=O)[C@H](Cc2ccccc2)NC1=O` (Ac-FCFWKDC-Valol; disulfide 2-7) the IC50 [1] was 7.4 µM, the Ki [1] was 7.2 µM and the IC50 [2] was 16 µM. The Ki [2] was 10 µM.
For `CC(=O)N[C@@H]1[C@@H](O)[C@H](O)[C@@H](CO)O[C@H]1NC(=O)C[C@@H]1NC(=O)[C@H](CCCCN)NC(=O)[C@H](Cc2c[nH]c3ccccc23)NC(=O)[C@H](Cc2ccccc2)NC(=O)[C@@H](NC(=O)[C@H](Cc2ccccc2)NC(C)=O)CSSC[C@@H](C(=O)N[C@H](CO)C(C)C)NC1=O` (Ac-FCFWKD(NH(β-GlcNAc))C-Valol; disulfide 2-7), the IC50 [1] was 21 µM, the Ki [1] was 20 µM and the IC50 [2] was 5.2 µM. The Ki [2] was 3.4 µM.
With `NCCCCO[C@@H]1[C@@H](O)[C@H](CO)OC(O)[C@@H]1NC(=O)Cc1c[nH]c2ccccc12` (stereo not given in full) the Ki [1] was > 100 µM and the Ki [2] was > 100 µM.
`CC(C)CCO[C@@H]1[C@@H](O)[C@@H](O)[C@H]2Cn3cc(nn3)COCCCCCCN(CCc3c[nH]c4ccccc34)CC[C@H]1O2` was tested, and the IC50 [1] was 22 µM, the Ki [1] was 21 µM and the IC50 [2] was 6.2 µM. For the same molecule, the Ki [2] was 4.1 µM.
